Assay results reported in ChEMBL document CHEMBL1155311, “Synthesis and evaluation of N-[(1S,2S)-3-(4-chlorophenyl)-2-(3-cyanophenyl)-1-methylpropyl]-2-methyl-2-aminopropanamide as human cannabinoid-1 receptor (CB1R) inverse agonists” (Bioorg Med Chem Lett, 2009).

Legend:
[1] = target: T1, Cannabinoid receptor 1 (Homo sapiens, UniProt P21554); test: Displacement of [3H]CP-55940 from recombinant human CB1 receptor expressed in CHO cells; type: cell-based
[2] = target: Cytochrome P450 3A4 (Homo sapiens, UniProt P08684); test: Inhibition of CYP3A4; type: ADME
[3] = target: Cannabinoid receptor 2 (Homo sapiens, UniProt P34972); test: Displacement of [3H]CP-55940 from recombinant human CB2 receptor expressed in CHO cell; type: cell-based
[4] = species on record: Homo sapiens; test: Selectivity ratio of IC50 of human recombinant CB2 receptor to IC50 of human recombinant CB1 receptor
[5] = target: T1, Cannabinoid receptor 1; test: Inverse agonist activity at human CB1 receptor assessed as forskolin-induced cAMP level by adenylyl cyclase activation flash plate assay; type: functional
[6] = system: Liver microsomes; test: Metabolic stability in rat liver microsomes assessed as glucuronide formation; type: ADME, Microsome
Outline: (§1)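 Rat or human liver microsomes (1 mg/mL protein) were incubated in 100 mM potassium phosphate, pH 7.4, with 10 mM MgCl2, alamethicin, 5 mM D-saccharic acid 1,4-lactone and 3 mM UDPGA. Incubation ran 90 min at 37 °C with shaking and was quenched with 2 volumes of cold acetonitrile. After centrifugation, glucuronide was detected in the supernatant by LC–MS/MS.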

[7] = system: Liver microsomes; test: Metabolic stability in human liver microsomes assessed as glucuronide formation; type: ADME, Microsome; outline: as §1

Sequence of Cannabinoid receptor 2 (P34972 whole entry): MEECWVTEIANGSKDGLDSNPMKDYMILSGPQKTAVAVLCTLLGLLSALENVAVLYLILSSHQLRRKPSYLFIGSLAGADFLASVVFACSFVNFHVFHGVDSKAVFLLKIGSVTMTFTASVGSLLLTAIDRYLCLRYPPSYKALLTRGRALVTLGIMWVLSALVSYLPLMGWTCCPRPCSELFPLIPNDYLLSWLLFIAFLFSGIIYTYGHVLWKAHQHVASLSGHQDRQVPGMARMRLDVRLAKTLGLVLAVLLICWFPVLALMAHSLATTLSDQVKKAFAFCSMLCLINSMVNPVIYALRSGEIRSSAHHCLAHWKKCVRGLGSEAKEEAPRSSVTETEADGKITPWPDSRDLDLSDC
T1 sequence (P21554 whole entry): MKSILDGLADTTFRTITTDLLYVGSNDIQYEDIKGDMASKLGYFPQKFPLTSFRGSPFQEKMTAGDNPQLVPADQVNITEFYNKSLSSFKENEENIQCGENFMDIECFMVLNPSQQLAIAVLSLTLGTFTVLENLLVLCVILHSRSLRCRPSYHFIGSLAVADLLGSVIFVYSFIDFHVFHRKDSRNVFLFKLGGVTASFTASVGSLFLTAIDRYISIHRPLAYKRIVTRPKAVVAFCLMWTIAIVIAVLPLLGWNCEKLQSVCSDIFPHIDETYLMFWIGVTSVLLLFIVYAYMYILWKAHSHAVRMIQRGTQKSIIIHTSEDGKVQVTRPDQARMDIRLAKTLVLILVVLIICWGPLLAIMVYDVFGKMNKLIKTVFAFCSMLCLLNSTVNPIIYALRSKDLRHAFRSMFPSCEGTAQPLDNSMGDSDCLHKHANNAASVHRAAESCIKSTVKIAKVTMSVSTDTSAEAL
Sequence of Cytochrome P450 3A4 (P08684 whole entry): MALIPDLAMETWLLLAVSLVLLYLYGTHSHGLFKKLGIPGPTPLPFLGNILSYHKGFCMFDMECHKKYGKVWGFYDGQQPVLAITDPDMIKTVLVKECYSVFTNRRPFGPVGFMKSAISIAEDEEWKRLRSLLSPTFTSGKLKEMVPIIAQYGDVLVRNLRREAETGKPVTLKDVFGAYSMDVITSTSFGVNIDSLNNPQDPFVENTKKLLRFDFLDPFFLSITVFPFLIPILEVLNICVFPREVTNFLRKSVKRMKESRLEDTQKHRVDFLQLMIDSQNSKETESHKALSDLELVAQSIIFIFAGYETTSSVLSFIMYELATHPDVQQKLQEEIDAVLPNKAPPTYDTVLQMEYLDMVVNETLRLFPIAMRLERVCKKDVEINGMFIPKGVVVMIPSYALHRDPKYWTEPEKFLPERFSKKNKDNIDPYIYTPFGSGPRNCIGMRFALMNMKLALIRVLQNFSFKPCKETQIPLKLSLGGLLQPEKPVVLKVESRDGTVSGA

IC50 [1] | IC50 [2] | IC50 [3] | Ratio IC50 [4] | EC50 [5] | Stability [6] | Stability [7] | SMILES
132 nM | > 35000 nM | 1720 nM | 13 |  |  |  | C[C@H](NC(C)(C)C(=O)Nc1ccc(C(F)(F)F)cn1)[C@@H](Cc1ccc(Cl)cc1)c1cccc(C#N)c1
37.7 nM |  | 547 nM | 15 |  |  |  | Cc1ccnc(NC(C)(C)C(=O)N[C@@H](C)[C@@H](Cc2ccc(Cl)cc2)c2cccc(C#N)c2)c1
 |  |  | 20 |  |  |  | Cc1cc(NC(C)(C)C(=O)N[C@@H](C)[C@@H](Cc2ccc(Cl)cc2)c2cccc(C#N)c2)n[nH]1
1.6 nM |  | 353 nM | 221 | 0.9 nM | Stable | Stable | C[C@H](NC(=O)C(C)(C)Nc1cc(C(F)(F)F)ccn1)[C@@H](Cc1ccc(Cl)cc1)c1cccc(C#N)c1
203 nM |  | 13300 nM | 65 |  |  |  | C[C@H](NC(=O)C(C)(C)Nc1ccnn1C)[C@@H](Cc1ccc(Cl)cc1)c1cccc(C#N)c1
8.6 nM |  | 254 nM | 30 | 3.5 nM |  |  | C[C@H](NC(=O)C(C)(C)Nc1cc(C(C)(C)C)on1)[C@@H](Cc1ccc(Cl)cc1)c1cccc(C#N)c1
47.7 nM |  | 3210 nM | 67 |  |  |  | C[C@H](NC(=O)C(C)(C)Nc1ccon1)[C@@H](Cc1ccc(Cl)cc1)c1cccc(C#N)c1
97 nM |  | 1410 nM | 15 |  |  |  | C[C@H](NC(=O)C(C)(C)Nc1nc2ccccc2n1C)[C@@H](Cc1ccc(Cl)cc1)c1cccc(C#N)c1
186 nM |  | 234 nM | 1.3 |  |  |  | C[C@H](NC(=O)C(C)(C)Nc1cc(-c2ccccc2)on1)[C@@H](Cc1ccc(Cl)cc1)c1cccc(C#N)c1
49 nM |  | 1830 nM | 37 |  | Stable | Stable | C[C@H](NC(=O)C(C)(C)Nc1ccccn1)[C@@H](Cc1ccc(Cl)cc1)c1cccc(C#N)c1
12.2 nM |  | 699 nM | 57 |  |  |  | C[C@H](NC(=O)C(C)(C)Nc1ncc(Cl)cc1Cl)[C@@H](Cc1ccc(Cl)cc1)c1cccc(C#N)c1
301 nM |  | 6110 nM |  |  |  |  | Cc1cc(NC(C)(C)C(=O)N[C@@H](C)[C@@H](Cc2ccc(Cl)cc2)c2cccc(C#N)c2)[nH]n1
136 nM |  | 2310 nM | 17 |  |  |  | C[C@H](NC(C)(C)C(=O)Nc1cc(-c2ccccc2)on1)[C@@H](Cc1ccc(Cl)cc1)c1cccc(C#N)c1
49.2 nM |  | 14000 nM | 286 |  | Stable | Stable | C[C@H](NC(=O)C(C)(C)Nc1ccncn1)[C@@H](Cc1ccc(Cl)cc1)c1cccc(C#N)c1
19.5 nM |  | 5160 nM | 265 |  |  |  | Cc1cc(NC(C)(C)C(=O)N[C@@H](C)[C@@H](Cc2ccc(Cl)cc2)c2cccc(C#N)c2)no1
10.1 nM |  | 117 nM | 12 | 1.9 nM |  |  | C[C@H](NC(=O)C(C)(C)Nc1cc2ccccc2cn1)[C@@H](Cc1ccc(Cl)cc1)c1cccc(C#N)c1
2980 nM |  | 25900 nM | 8.7 |  |  |  | C[C@H](NC(=O)C(C)(C)NCCCN(C)C)[C@@H](Cc1ccc(Cl)cc1)c1cccc(C#N)c1
7.5 nM | 2030 nM | 322 nM | 43 | 3.2 nM |  |  | C[C@H](NC(=O)C(C)(C)Nc1ccc(C(F)(F)F)cn1)[C@@H](Cc1ccc(Cl)cc1)c1cccc(C#N)c1
17.9 nM |  | 419 nM | 23 |  |  |  | C[C@H](NC(=O)C(C)(C)Nc1ncc(C(F)(F)F)cc1Cl)[C@@H](Cc1ccc(Cl)cc1)c1cccc(C#N)c1
46.1 nM |  | 3860 nM | 84 |  |  |  | Cc1cc(NC(C)(C)C(=O)N[C@@H](C)[C@@H](Cc2ccc(Cl)cc2)c2cccc(C#N)c2)on1
